Bioassay records: PubChem, The Scripps Research Institute Molecular Screening Center
M5 ag – CHRM5 agonism in calcium assay; P08912; CHO-K1 hM5 cells, Fluo-8 calcium fluorescence; 0% DMSO wells, 100% maximal acetylcholine response; activation, % at 3 µM; hit rate 0.19% among 360,000;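 active = activation above the run's mean over test compounds plus 3 SD, cut at about 23% in these data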;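 also: signal is peak over basal fluorescence ratio across the kinetic read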
CHRM4 agonist – CHRM4 agonism in calcium assay | CHO-K1 hM4/Gqi5, Fluo-8 calcium fluorescence; vehicle 0%, full acetylcholine response 100% | activation, % at 3 µM | hit rate 0.14% among 360,000 | AID 624127;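 active = activation above the run mean over all test wells plus 3 SD, cut at about 32% in these data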;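 also: peak over basal fluorescence ratio per well then scaled between controls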
Target sequence (P08173 whole entry, looked up): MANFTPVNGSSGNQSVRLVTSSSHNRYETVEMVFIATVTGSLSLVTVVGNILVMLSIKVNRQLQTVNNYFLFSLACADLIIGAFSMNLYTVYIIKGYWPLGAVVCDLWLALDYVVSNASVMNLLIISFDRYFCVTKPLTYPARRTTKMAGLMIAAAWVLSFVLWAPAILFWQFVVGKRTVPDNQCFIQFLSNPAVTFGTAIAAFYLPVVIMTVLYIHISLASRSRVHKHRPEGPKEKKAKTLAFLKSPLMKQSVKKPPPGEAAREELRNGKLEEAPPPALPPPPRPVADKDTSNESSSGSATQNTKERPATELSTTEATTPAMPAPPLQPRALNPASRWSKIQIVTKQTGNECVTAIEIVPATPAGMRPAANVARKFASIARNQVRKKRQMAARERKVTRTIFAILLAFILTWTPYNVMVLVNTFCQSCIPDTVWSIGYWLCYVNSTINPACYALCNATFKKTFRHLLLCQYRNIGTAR
M5 antag – CHRM5 antagonism in calcium assay; CHO-hM5 cells, Fluo-8 calcium fluorescence, ACh EC80; hit rate 0.59% among 360,000; inhibition, % at 3 µM; P08912;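 active = inhibition above a per-plate cutoff, the mean of that plate's test compounds plus 3 SD, cut at about 27% in these data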
M4 antag – blocks acetylcholine activation of human M4 receptor | P08173 | hit rate 0.73% among 360,000 | CHO-hM4 cells, ACh EC80, Fluo-8 calcium fluorescence | AID 624125 | inhibition, % at 3 µM;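 active = inhibition above its plate's cutoff, the mean inhibition of sample wells plus 3 SD, cut at about 27% in these data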
CHRM5 PAM – CHRM5 positive allosteric modulation; AID 624038; activation, % at 3 µM; P08912; CHO-K1 hM5, Fluo-8 calcium, ACh EC20 PAM; 0% = ACh EC20, 100% = ACh EC100; hit rate 0.3% among 360,000;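 active = activation above the run cutoff, the mean activation of all test compounds plus 3 SD, cut at about 18% in these data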
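Assay system: CHO-K1 hM5 cells. Also added: acetylcholine at EC20 concentration, added after compound. Dosing: 3 µM, single dose. Times: compound preincubation 140 s before EC20 acetylcholine addition. Signal: Fluo-8 calcium fluorescence. Measure: % activation relative to EC20 and EC100 ACh responses. Repeats: singlicate, one well per test compound.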
M4 PAM – potentiates acetylcholine response at human M4 receptor; P08173; CHO-K1 hM4/Gqi5, Fluo-8 calcium fluorescence, ACh EC20; 0% = ACh EC20, 100% = maximal ACh; hit rate 0.4% among 360,000; activation, % at 3 µM;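 active = activation above its plate's cutoff, the mean activation of sample wells plus 3 SD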
A number is an active result; ! = not confirmed by another sample. The list is not random: actives were taken first. Their share in the collection is about 1.8%.

CCN1/C(=C2\C(=O)N(c3ccccc3)N=C2C)C=Cc2cc(C)ccc21 was read as M5 ag 38.7, CHRM4 agonist inactive, M5 antag inactive, M4 antag inactive, CHRM5 PAM inactive and M4 PAM inactive.
`Cc1cc(/C=N/n2cnnc2)c(C)n1-c1ccc(OCc2ccccc2F)cc1` gave M5 ag inactive, CHRM4 agonist inactive, M5 antag 29, M4 antag 31, CHRM5 PAM inactive and M4 PAM inactive.
For CSc1ccc(CN2CCC(Oc3cccc(C(=O)N4CCCC4)c3)CC2)cc1 the results were M5 ag inactive, CHRM4 agonist inactive, M5 antag 69, M4 antag 55, CHRM5 PAM inactive and M4 PAM inactive.
CC(=O)c1ccc(OCC(=O)Nc2ccc3c(c2)OCO3)cc1 was read as M5 ag inactive, CHRM4 agonist inactive, M5 antag inactive, M4 antag inactive, CHRM5 PAM inactive and M4 PAM inactive.
CN(C)/C=C(\C#N)C(=O)N/N=C/c1ccccc1 was read as M5 ag inactive, CHRM4 agonist inactive, M5 antag inactive, M4 antag inactive, CHRM5 PAM 18 and M4 PAM inactive.
Screening Cc1cccc(C)c1-n1c(C)cc(/C=C2\NC(=O)NC2=O)c1C returned M5 ag inactive, CHRM4 agonist inactive, M5 antag inactive, M4 antag inactive, CHRM5 PAM inactive and M4 PAM 35.5.
For COc1ccc(/C=C2\SC(=O)N(CC(=O)NCCC(C)C)C2=O)cc1OC the results were M5 ag inactive, CHRM4 agonist inactive, M5 antag inactive, M4 antag inactive, CHRM5 PAM 19 and M4 PAM inactive.
CC(C)(C)N(Cc1ccccc1)C(=O)c1ccc2c(c1)OCCO2 was read as M5 ag inactive, CHRM4 agonist inactive, M5 antag inactive, M4 antag 29, CHRM5 PAM inactive and M4 PAM inactive.
For COc1ccccc1C(=O)Oc1ccc2ccc(=O)oc2c1 the results were M5 ag inactive, CHRM4 agonist inactive, M5 antag inactive, M4 antag inactive, CHRM5 PAM inactive and M4 PAM inactive.
Screening Cc1cc(OCCn2cncn2)ccc1[N+](=O)[O-] returned M5 ag inactive, CHRM4 agonist inactive, M5 antag inactive, M4 antag inactive, CHRM5 PAM inactive and M4 PAM inactive.
For CCCCN(C)c1c(C)nc2ccc(C(=O)NCCOc3ccc(OC)cc3)cn12 the results were M5 ag inactive, CHRM4 agonist inactive, M5 antag 29, M4 antag inactive, CHRM5 PAM inactive and M4 PAM inactive.
For O=C(/C(=C/O)N=Nc1ccccc1)c1ccc(Cl)cc1 the results were M5 ag inactive, CHRM4 agonist inactive, M5 antag inactive, M4 antag inactive, CHRM5 PAM 19.4 and M4 PAM inactive.
`CCCCN(CCCC)/C(N)=N/c1nc(C)cc(C)n1` gave M5 ag inactive, CHRM4 agonist inactive, M5 antag inactive, M4 antag inactive, CHRM5 PAM inactive and M4 PAM inactive.
For COc1ccc(-c2nnc(SCC(=O)NCC3CCCO3)o2)cc1 (centres undefined) the results were M5 ag inactive, CHRM4 agonist inactive, M5 antag inactive, M4 antag inactive, CHRM5 PAM inactive and M4 PAM inactive.
`CC1([N+](=O)[O-])COC2(OC1)C(=O)Nc1ccccc12` (centres undefined) gave M5 ag inactive, CHRM4 agonist inactive, M5 antag inactive, M4 antag 48, CHRM5 PAM inactive and M4 PAM inactive.
For O=C(COc1ccc(Cl)cc1Cl)NCc1ccncc1 the results were M5 ag inactive, CHRM4 agonist inactive, M5 antag inactive, M4 antag 30, CHRM5 PAM inactive and M4 PAM inactive.
`CCOC(=O)c1sc2nc(C)cc(C)c2c1N` gave M5 ag inactive, CHRM4 agonist inactive, M5 antag inactive, M4 antag 28.3, CHRM5 PAM inactive and M4 PAM 51.0.
For CCOC(=O)CC(=O)COc1nc2cc3c(nc2o1)CCCC3 the results were M5 ag inactive, CHRM4 agonist inactive, M5 antag inactive, M4 antag inactive, CHRM5 PAM inactive and M4 PAM inactive.
For Cc1c(-c2cc(C(=O)O)c3ccccc3n2)cnn1C the results were M5 ag inactive, CHRM4 agonist inactive, M5 antag inactive, M4 antag inactive, CHRM5 PAM inactive and M4 PAM inactive.
For C/C(=N\NC(=O)c1nnn(-c2nonc2N)c1CN(C)c1ccccc1)c1cccnc1 the results were M5 ag inactive, CHRM4 agonist inactive, M5 antag inactive, M4 antag inactive, CHRM5 PAM inactive and M4 PAM inactive.
CCOC(=O)c1c(C)[nH]c(C(=O)CN2C(=O)NC(C)(c3ccc(C)cc3)C2=O)c1C (centres undefined) was read as M5 ag 27.3, CHRM4 agonist inactive, M5 antag inactive, M4 antag inactive, CHRM5 PAM inactive and M4 PAM inactive.
For Cc1ccccc1OCc1n(CC(=O)OC2CC(C)CCC2C(C)C)c2ccccc2[n+]1C (centres undefined) the results were M5 ag inactive, CHRM4 agonist inactive, M5 antag 44!, M4 antag 35, CHRM5 PAM inactive and M4 PAM inactive.
For O=C(CCn1ccc2cc(S(=O)(=O)N3CCCC3)ccc21)NCc1cccc(F)c1 the results were M5 ag inactive, CHRM4 agonist inactive, M5 antag inactive, M4 antag inactive, CHRM5 PAM inactive and M4 PAM inactive.
O=C(COC(=O)C1CCCC1)NCc1ccc(Cl)cc1 was read as M5 ag inactive, CHRM4 agonist inactive, M5 antag inactive, M4 antag inactive, CHRM5 PAM inactive and M4 PAM inactive.
`Cc1cccc(NC(=O)/C(C#N)=C\c2cn(CC(=O)O)c3ccccc23)c1` gave M5 ag inactive, CHRM4 agonist inactive, M5 antag 28, M4 antag inactive, CHRM5 PAM inactive and M4 PAM inactive.
For Cc1nn(CC(=O)Nc2nccs2)c(C)c1[N+](=O)[O-] the results were M5 ag inactive, CHRM4 agonist inactive, M5 antag inactive, M4 antag inactive, CHRM5 PAM inactive and M4 PAM inactive.
CS(=O)(=O)Nc1cccc(NC(=O)C2Cc3c(-c4ccco4)ccnc3O2)c1 (centres undefined) was read as M5 ag inactive, CHRM4 agonist inactive, M5 antag inactive, M4 antag inactive, CHRM5 PAM inactive and M4 PAM inactive.
